Data as given in ChEMBL document CHEMBL3877303 (J Med Chem, 2017).
One block for each compound: values may come before it. Active and inactive are the calls of the source. The calls are words filed in the database; no cut-off is given here.

Columns and labels:
[1] = test system: GISTT1; test: Induction of apoptosis in human GISTT1 cells assessed as cleavage of PARP at 0.1 to 3 uM by Western blot analysis; format: functional, cell-based
Summary of the method: (§1)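 Cells were treated with DMSO or serially diluted compound for the indicated periods. They were washed in ice-cold PBS and lysed in RIPA buffer with protease/phosphatase inhibitors, and protein was quantified by BCA. Lysates were resolved by SDS-PAGE, transferred to PVDF and blocked in 5% milk/TBST. Blots were probed for PARP and caspase-3, with β-actin as loading control, and detected by ECL.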

[2] = molecular target: T1, Macrophage colony-stimulating factor 1 receptor (Homo sapiens, UniProt P07333); test: Inhibition of recombinant His-tagged human CSF1R cytoplasmic domain expressed in baculovirus expression system assessed as residual activity at 1 uM measured after 1 hr by FRET based Z'Lyte assay relative to control
[3] = test system: Mast/stem cell growth factor receptor Kit (Homo sapiens), P10721 [T670I]; test: Inhibition of Tel-fused c-KIT T670I mutant (unknown origin) expressed in BAF3 cells assessed as growth inhibition measured after 72 hrs by CellTiter-Glo or CCK8 assay; format: cell-based
Summary of the method: (§2)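 BaF3 lines were made by retroviral transduction with kinase-fusion MSCV vectors packaged in HEK293T cells. Cells were selected with puromycin for 48 h, then selected again without IL-3 so growth depends on the introduced kinase. […] They were seeded at 1 to 2.5×10^4 cells/mL with compound dilutions and incubated 72 h. Viability was read by CellTiter-Glo luminescence or CCK-8 absorbance (450/655 nm), normalized to DMSO control; GI50 was curve-fitted from triplicate tests.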

[4] = AUC (0 to t) in Sprague-Dawley rat at 10 mg/kg, po; format: ADME, organism-based; conditions: in vivo
Summary of the method: (§3)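 Male Sprague-Dawley rats aged six to eight weeks were fasted overnight and then dosed iv or orally. Blood (~0.2 mL) was drawn from the jugular vein into heparin and kept on ice. Sampling was at 1 min to 8 h for iv and 5 min to 24 h for oral. Plasma was separated by centrifugation at 2-8 °C and stored at -80 °C until analysis.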

[5] = Anticancer activity against human K562 cells xenografted in nu/nu mouse assessed as tumor weight at 25 mg/kg administered via oral gavage measured after 28 days (reference value: 6.75 g); format: functional
Summary of the method: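 Female nu/nu mice received ten million K562 cells subcutaneously in the right flank, in PBS mixed 1:1 with Matrigel. Daily oral gavage began at 200-400 mm³ tumor size, with 4 or 5 mice per group. Dosing was 25, 50 or 100 mg/kg/d or vehicle (0.5% methylcellulose/0.4% Tween80) for 28 days. Body weight and tumor size were normalized to initial values, and final tumor weight was recorded. Data are mean ± SEM.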

[6] = test system: GIST882; test: Induction of apoptosis in human GIST882 cells assessed as cleavage of PARP at 0.1 to 3 uM by Western blot analysis; format: functional, cell-based; summary of the method: as §1
[7] = Mean residence time (0 to t) in Sprague-Dawley rat at 10 mg/kg, po; format: ADME, organism-based; conditions: in vivo
Summary of the method: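 Male Sprague-Dawley rats, 6-8 weeks old, fasted overnight, dosed iv or po. Jugular vein blood (~0.2 mL, heparin) sampled at 1 min to 8 h (iv) or 5 min to 24 h (po). Plasma separated by centrifugation at 2-8 °C and stored at -80 °C before analysis.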

[8] = molecular target: T1, Macrophage colony-stimulating factor 1 receptor; conditions: BaF3
[9] = test system: KU812 cell line; test: Induction of apoptosis in human KU812 cells assessed as increase in cleaved caspase-3 level at 0.1 to 3 uM by Western blot analysis; format: functional, cell-based; summary of the method: as §1
[10] = Cell cycle arrest in human GIST882 cells assessed as accumulation at G0/G1 phase at 0.3 uM after 48 hrs by propidium iodide/RNase staining based flow cytometry; format: functional
Summary of the method: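 Cells were exposed to serially diluted compound, then fixed in cold 70% ethanol overnight at -20 °C. They were stained with PI/RNase buffer for DNA-content cell-cycle analysis.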

[11] = molecular target: T2, Mast/stem cell growth factor receptor Kit (Homo sapiens, UniProt P10721); test: Inhibition of recombinant C-terminal polyhistidine-tagged human c-KIT expressed in mammalian expression system assessed as residual activity at 1 uM using Tyr 06 peptide as substrate measured after 1hr by FRET based Z'Lyte assay relative to control
[12] = AUC (0 to t) in Sprague-Dawley rat at 1 mg/kg, iv; format: ADME, organism-based; conditions: in vivo; summary of the method: as §3
[13] = test system: Mast/stem cell growth factor receptor Kit (Homo sapiens), P10721 [D816V]; test: Inhibition of Tel-fused c-KIT D816V mutant (unknown origin) expressed in BAF3 cells assessed as growth inhibition measured after 72 hrs by CellTiter-Glo or CCK8 assay; format: cell-based; summary of the method: as §2
[14] = test system: BaF3; test: Inhibition of BCR/ABL p210 fusion protein T315I mutant (unknown origin) expressed in BAF3 cells assessed as growth inhibition measured after 72 hrs by CellTiter-Glo or CCK8 assay; format: cell-based; conditions: Homo sapiens; summary of the method: as §2
[15] = test system: K562; test: Induction of apoptosis in human K562 cells assessed as increase in cleaved caspase-3 level at 0.1 to 3 uM by Western blot analysis; format: functional, cell-based; summary of the method: as §1
[16] = molecular target: T2, Mast/stem cell growth factor receptor Kit; test: Inhibition of c-KIT mediated signaling pathways assessed as reduction in S6K phosphorylation at T389 in human GISTT1 cells at 0.03 to 10 uM measured after 2 hrs by immunoblotting; format: cell-based
Summary of the method: (§4)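 After an ice-cold PBS wash, cells were lysed in RIPA buffer (50 mM Tris pH 8.0) with protease and phosphatase inhibitors, and protein was quantified by BCA. Lysates were run on SDS-PAGE, transferred to PVDF and blocked in 5% milk/TBST. Phospho- and total proteins were probed by immunoblot with ECL detection; β-actin served as loading control.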

[17] = Antiproliferative activity against human K562 cells measured after 72 hrs by CellTiter-Glo or CCK8 assay; format: functional; conditions: K562, 72 h
[18] = test system: Mast/stem cell growth factor receptor Kit (Homo sapiens), P10721 [V559D]; test: Inhibition of Tel-fused c-KIT V559D mutant (unknown origin) expressed in BAF3 cells assessed as growth inhibition measured after 72 hrs by CellTiter-Glo or CCK8 assay; format: cell-based; summary of the method: as §2
[19] = molecular target: T3, BCR/ABL p210 fusion protein (Homo sapiens, UniProt A1Z199); test: Inhibition of BCR/ABL p210 fusion protein autophosphorylation at Y245 in human K562 cells measured after 2 hrs by immunoblotting; format: cell-based; summary of the method: as §4
Target sequence in this assay (A1Z199 whole entry, the tested form may be a part): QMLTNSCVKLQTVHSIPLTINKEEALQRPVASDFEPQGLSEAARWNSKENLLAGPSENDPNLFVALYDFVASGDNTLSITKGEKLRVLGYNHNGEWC

[20] = molecular target: T3, BCR/ABL p210 fusion protein; test: Inhibition of BCR/ABL p210 fusion protein mediated signaling pathways assessed as reduction in CrkL phosphorylation at Y207 in human KU812 cells at 0.01 to 3 uM measured after 2 hrs by immunoblotting; format: cell-based; summary of the method: as §4
Target sequence in this assay (A1Z199 1-97): as the sequence (A1Z199 whole entry, the tested form may be a part) above

[21] = molecular target: T2, Mast/stem cell growth factor receptor Kit; test: Inhibition of c-KIT mediated signaling pathways assessed as reduction in AKT phosphorylation at S473 in human GIST882 cells at 0.03 to 10 uM measured after 2 hrs by immunoblotting; format: cell-based; summary of the method: as §4
[22] = test system: BaF3; test: Inhibition of BCR/ABL p210 fusion protein Y253H mutant (unknown origin) expressed in BAF3 cells assessed as growth inhibition measured after 72 hrs by CellTiter-Glo or CCK8 assay; format: cell-based; conditions: Homo sapiens; summary of the method: as §2
[23] = molecular target: T2, Mast/stem cell growth factor receptor Kit; conditions: 1 uM

T2 sequence (P10721 whole entry): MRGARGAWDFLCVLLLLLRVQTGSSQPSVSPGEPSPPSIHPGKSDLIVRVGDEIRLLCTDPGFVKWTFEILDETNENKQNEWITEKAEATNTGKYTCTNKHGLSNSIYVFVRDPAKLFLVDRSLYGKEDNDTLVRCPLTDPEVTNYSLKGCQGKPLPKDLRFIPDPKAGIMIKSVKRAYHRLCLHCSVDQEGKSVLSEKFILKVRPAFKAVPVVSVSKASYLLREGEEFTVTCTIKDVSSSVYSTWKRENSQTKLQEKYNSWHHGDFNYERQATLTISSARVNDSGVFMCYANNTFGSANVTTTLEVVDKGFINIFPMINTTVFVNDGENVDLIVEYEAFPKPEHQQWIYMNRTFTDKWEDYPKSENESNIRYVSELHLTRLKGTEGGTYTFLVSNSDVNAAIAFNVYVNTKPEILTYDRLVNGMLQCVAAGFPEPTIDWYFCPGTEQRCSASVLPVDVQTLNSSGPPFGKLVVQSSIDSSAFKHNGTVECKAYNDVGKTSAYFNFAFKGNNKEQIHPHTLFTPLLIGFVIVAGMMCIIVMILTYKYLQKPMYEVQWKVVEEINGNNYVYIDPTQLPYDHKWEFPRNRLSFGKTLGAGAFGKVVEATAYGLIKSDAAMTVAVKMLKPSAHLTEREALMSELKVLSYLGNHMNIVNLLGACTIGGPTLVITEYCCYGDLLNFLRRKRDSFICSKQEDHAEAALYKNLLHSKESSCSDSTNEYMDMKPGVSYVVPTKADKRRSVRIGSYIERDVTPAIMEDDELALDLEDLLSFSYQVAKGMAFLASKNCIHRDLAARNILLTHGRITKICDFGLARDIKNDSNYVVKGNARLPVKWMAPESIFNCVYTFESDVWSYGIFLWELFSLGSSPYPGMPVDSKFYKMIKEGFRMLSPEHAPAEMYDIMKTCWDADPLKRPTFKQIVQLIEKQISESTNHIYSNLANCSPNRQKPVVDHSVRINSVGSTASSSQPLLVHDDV
T1 sequence (P07333 whole entry, the tested form may be a part): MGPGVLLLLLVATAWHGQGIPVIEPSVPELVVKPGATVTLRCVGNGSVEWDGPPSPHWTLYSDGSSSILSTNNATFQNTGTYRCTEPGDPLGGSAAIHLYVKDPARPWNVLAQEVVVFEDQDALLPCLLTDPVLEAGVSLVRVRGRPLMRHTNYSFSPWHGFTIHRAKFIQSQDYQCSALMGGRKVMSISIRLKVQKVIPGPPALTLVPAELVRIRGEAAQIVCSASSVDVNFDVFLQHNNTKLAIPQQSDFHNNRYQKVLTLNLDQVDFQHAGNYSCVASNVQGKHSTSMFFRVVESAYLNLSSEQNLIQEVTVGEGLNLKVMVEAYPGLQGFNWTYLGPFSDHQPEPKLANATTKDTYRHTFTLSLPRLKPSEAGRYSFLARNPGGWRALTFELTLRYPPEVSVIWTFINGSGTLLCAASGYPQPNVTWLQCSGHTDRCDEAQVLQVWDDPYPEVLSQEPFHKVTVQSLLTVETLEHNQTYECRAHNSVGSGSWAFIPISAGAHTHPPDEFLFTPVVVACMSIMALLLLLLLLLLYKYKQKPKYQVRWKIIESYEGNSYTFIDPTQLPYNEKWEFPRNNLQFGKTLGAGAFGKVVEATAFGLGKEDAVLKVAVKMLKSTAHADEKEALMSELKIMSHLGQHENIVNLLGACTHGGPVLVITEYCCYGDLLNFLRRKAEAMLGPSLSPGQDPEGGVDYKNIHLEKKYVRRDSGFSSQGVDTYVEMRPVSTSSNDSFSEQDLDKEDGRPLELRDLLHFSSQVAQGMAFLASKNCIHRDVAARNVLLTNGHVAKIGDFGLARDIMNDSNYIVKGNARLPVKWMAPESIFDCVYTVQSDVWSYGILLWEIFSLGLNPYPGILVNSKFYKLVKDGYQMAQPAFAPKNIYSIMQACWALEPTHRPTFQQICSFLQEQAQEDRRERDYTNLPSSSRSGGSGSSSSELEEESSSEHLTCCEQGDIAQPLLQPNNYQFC
Chain of Mast/stem cell growth factor receptor Kit (Homo sapiens), P10721 [V559D] (P10721 whole entry V559D, the tested form may be a part): as the sequence (P10721 whole entry) above, with V559D counted along it
Chain of Mast/stem cell growth factor receptor Kit (Homo sapiens), P10721 [D816V] (P10721 whole entry D816V, the tested form may be a part): as the sequence (P10721 whole entry) above, with D816V counted along it
Chain of Mast/stem cell growth factor receptor Kit (Homo sapiens), P10721 [T670I] (P10721 whole entry T670I, the tested form may be a part): as the sequence (P10721 whole entry) above, with T670I counted along it

- Activity [2]: 0.3%
- GI50 [3]: 1850 nM
- AUC(0-t) [4]: 2420 ng·h/mL
- MRT last [7]: 5.75 h
- GI50 [8]: 162 nM
- Activity [11]: 0.8%
- AUC(0-t) [12]: 510 ng·h/mL
- GI50 [13]: 5060 nM
- GI50 [14]: > 10000 nM
- inhibition [16]: Active
- GI50 [18]: 78 nM
- EC50 [19]: < 100 nM
- inhibition [20]: Active
- inhibition [21]: Active
- GI50 [22]: 1670 nM
SMILES: Cc1ccc(C(=O)N2CCC(Oc3cc(NC(=O)c4ccc(CN5CCN(C)CC5)c(C(F)(F)F)c4)ccc3C)CC2)cn1
- Activity [1]: Active
- Activity [5]: 7.46 g
- Activity [6]: Active
- Activity [9]: Active
- Activity [10]: Active
- Activity [15]: Active
- GI50 [17]: 27 nM

- inhibition [23]: Active
SMILES: Cc1ccc(NC(=O)c2ccc(CN3CCN(C)CC3)cc2)cc1Nc1nccc(-c2cccnc2)n1 [IMATINIB]
